From PubChem BioAssay
Compounds with a hit are over-represented: about 2.5% of the library has one in this group of screens.
bovine MsrA act = activators of bovine methionine sulfoxide reductase A | purified bovine MsrA, absorbance read-out | activation, % at 10.6 µM | 0.3% of 360,000 active | AID 602163; in the data active means activation above about 7.5%
NR2E3 ag-1 = agonists of human nuclear receptor NR2E3; Q9Y5X4; GST-NR2E3/biotin-RetCOR TR-FRET, 1536-well; inhibition of corepressor binding, % at 4.78 µM; 0.12% of 320,000 active; AID 2300;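 active means percent inhibition above the cutoff of mean plus 3 SD of all tested compounds, set per screening campaign, cut at about 20% in these data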
Target sequence (Q9Y5X4 whole entry, looked up): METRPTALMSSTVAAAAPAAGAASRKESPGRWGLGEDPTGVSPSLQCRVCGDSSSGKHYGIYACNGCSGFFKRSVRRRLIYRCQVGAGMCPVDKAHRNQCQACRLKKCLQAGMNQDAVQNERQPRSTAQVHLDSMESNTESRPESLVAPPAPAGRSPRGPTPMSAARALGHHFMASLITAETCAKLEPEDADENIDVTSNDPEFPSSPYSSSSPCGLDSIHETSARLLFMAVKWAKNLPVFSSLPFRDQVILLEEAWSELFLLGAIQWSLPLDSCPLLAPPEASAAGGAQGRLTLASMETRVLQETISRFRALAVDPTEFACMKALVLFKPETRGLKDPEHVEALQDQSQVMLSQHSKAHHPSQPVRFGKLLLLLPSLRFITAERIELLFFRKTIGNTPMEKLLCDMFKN
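System: GST-tagged NR2E3 plus biotinylated RetCOR corepressor; Buffer or medium: pH 7.5 Tris-based buffer; Probe or stimulus: RetCOR corepressor, biotinylated, 7 nM; Doses: compound at 4.8 µM, single dose; Schedule: 5 h incubation at 4 °C; Technique: time-resolved FRET; Evaluation: percent inhibition of TR-FRET ratio; Replication: one well per compound, singlicate testing.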
MsrA inh = inhibits bovine methionine sulfoxide reductase A; purified bovine MsrA, absorbance read-out; inhibition, % at 15.5 µM; 0.75% of 360,000 active
GalR3 antagonist = human GalR3 antagonism; O60755; HEK293 GalR3-CNG cAMP membrane potential fluorescence; galR3 body fused to GalR1 C-terminus; inhibition, % at 3 µM; 0.44% of 360,000 active;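 active means inhibition above the screen-wide average plus 3 SD, cut at about 13% in these data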;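 further: forskolin and galanin both at EC90 stimulate the cells; cAMP rise reported by CNG channel membrane potential dye signal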
NR2E3 ag-2 = agonists of human NR2E3 nuclear receptor; 0.35% of 360,000 active; Q9Y5X4; inhibition of corepressor binding, % at 3.98 µM; AID 602229; CHO-S Gal4-NCOR/VP16-NR2E3 two-hybrid, luciferase;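 active means inhibition above the mean of all tested compounds plus 3 SD, cut at about 70% in these data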;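 further: higher means lower luciferase signal from less NR2E3 corepressor binding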
NadD block = inhibitors of Staphylococcus aureus NadD; purified NadD enzyme, colorimetric absorbance read-out; inhibition, % at 20 µM; 0.78% of 360,000 active; in the data active means inhibition above about 26%
MsrA conf = bovine MsrA inhibition, confirmed | shares compounds with MsrA inh | purified bovine MsrA, absorbance read-out | inhibition, % at 15.5 µM | 41% of 2,300 active | AID 651822;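 further: coupled to thioredoxin reductase with NADPH and selenocystamine and DMSO as substrate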
Of the large screens only hits and unclear results are named; the others gave an inactive call (follow-up assays come after a bar, where shown). Unless noted, no stated cut-off is given here; in the data, active means inhibition above about 4.5%; inactive means the rest.

NS(=O)(=O)c1ccc(N/N=C/c2ccc(O)cc2O)c([N+](=O)[O-])c1	MsrA inh 6.2 | MsrA conf inactive
COC(=O)/C=C1\S/C(=N/N=C/c2ccccc2)NC1=O	none
COC(=O)COc1ccc2oc(=O)cc(-c3cc4ccccc4o3)c2c1	MsrA inh 15 | MsrA conf 24
COc1ccc2nc(NC(=S)N(C)C)sc2c1	MsrA inh 6.3 | MsrA conf inactive
Cc1[nH]c2ccccc2c1/C=N/NC(=O)c1ccccc1	MsrA inh 6.2 | MsrA conf inactive
Cc1cc(C)nc(Nc2ncc(O)n2-c2ccc(C)c(C)c2)n1	MsrA inh 8.0 | MsrA conf 6.6
COc1cccc(C=NNC(=O)c2ccncc2)c1O	none (no result: NR2E3 ag-1)
CCOC(=O)c1cc(C(C)(C)C)nc(SC)c1C#N	MsrA inh 6.2 | MsrA conf inactive
CCC(C)c1ccccc1NC(=O)COC(=O)C1=NN(c2ccccc2)C(=O)CC1 (stereo not given)	MsrA inh 39 (no result: NR2E3 ag-1) | MsrA conf 30
Cn1c(NCc2ccco2)nc2ccccc21	none
Cc1[nH]n(C(N)=S)c(=O)c1N=Nc1cccc([N+](=O)[O-])c1C	none (no result: MsrA inh, GalR3 antagonist)
Cc1ccc(OCCN2CCC2(C)C(=O)NCc2cccc3ccccc23)cc1 (stereo not given)	none (no result: NR2E3 ag-1)
O=C(N/N=C/c1ccc([N+](=O)[O-])cc1)c1cccs1	MsrA inh 5.4 | MsrA conf 5.0
Cc1ccc(C)c(N=Nc2ccc(O)c3ncccc23)c1	none
Cc1nnc(N/N=C/c2ccc(-c3ccccc3F)o2)n1N	MsrA inh 6.1 | MsrA conf 6.0
C/C(=N\Nc1ccccc1[N+](=O)[O-])c1ccccc1O	none
CCCCCCCCCCOC(=O)c1csc2nnsc12	none
CC(c1ccon1)N(C)Cc1cn[nH]c1-c1ccc(-c2ccccc2)cc1 (stereo not given)	none
CCOC(=O)c1csc(NC(=O)c2cc(=O)c3ccccc3o2)n1	MsrA inh 4.7 | MsrA conf inactive
Cc1cccc(NC(=O)CN2C(=O)N/C(=C/c3ccc(C)o3)C2=O)c1	none
Cc1cc(=O)[nH]c2c(C)cc(S(=O)(=O)Nc3ccc(O)cc3)cc12	MsrA inh 9.2 | MsrA conf 4.7
COc1ccc(-c2cc(C(F)(F)F)n3nc(N)nc3n2)cc1	none (no result: MsrA inh, GalR3 antagonist)
CC(=O)N1CCN(c2ccc(NC(=S)NC(=O)c3ccccc3)cc2)CC1	none
O=C(N/C=N/OCc1ccc(Cl)cc1Cl)NOCc1ncc(C(F)(F)F)cc1Cl	MsrA inh 15 | MsrA conf 11
COc1cccc2cc(-c3cc(=O)oc4ccc(O)cc34)oc12	MsrA inh 17 | MsrA conf 13
O=C(O)c1cccn2c(=O)c3ccccc3nc12	MsrA inh 4.7 | MsrA conf inactive
COc1ccc(Oc2nc3c(C)cccn3c(=O)c2/C=C(\C#N)C(N)=O)cc1	none
CC(=O)Nc1ccc(/C=N/NC(=O)c2cccc(S(=O)(=O)N3CCOCC3)c2)cc1	MsrA inh 6.2 | MsrA conf inactive
C=CCOc1ccc(-c2nc3c(c(=O)[nH]c(=O)n3CCCC)n2C)cc1OC	none
CC(C)Cn1c(CN2CCN(C(=O)c3ccco3)CC2)nc2c1c(=O)n(C)c(=O)n2C	none
O=C(COC(=O)c1cccs1)NCc1ccco1	none
Cc1ccc(C)n1-n1cnc2scc(-c3cccs3)c2c1=O	MsrA inh 5.5 | MsrA conf inactive
CCOC(=O)C1=C(O)/C(=C/c2ccc(OCC(=O)O)c(OCC)c2)SC1=Nc1ccc(OC)cc1	MsrA inh 4.7 | MsrA conf inactive
Cc1[nH]c2ccccc2c1/C=N/NC(=O)c1ccc(N)cc1	MsrA inh 5.5 | MsrA conf 4.7
CN(/N=C/c1ccc([N+](=O)[O-])o1)c1ccccc1	none
Cc1ccc(/C=N/NC(=O)c2cccs2)s1	MsrA inh 6.7 | MsrA conf 4.9
COc1ccccc1N1CCSC1C(N)=O (stereo not given)	none
Cc1cccc(-c2nnc(SCC(=O)NC3CC3)n2C)c1	none
Cc1cc(C)n(-c2ccc(C(=O)Nc3ccccn3)cc2)n1	none
COc1ccc(NC(=O)C23CC4CC(C2)CC(n2cnc(Br)n2)(C4)C3)c(C)c1	none
CCN(CC(=O)NCCc1ccc(S(N)(=O)=O)cc1)Cc1nc2cc(OC)c(OC)cc2c(=O)[nH]1	none
Fc1ccc(/C=C/c2nnc(-c3cccs3)o2)cc1	MsrA inh 5.2 | MsrA conf inactive
CCOc1cc(/C=N/NC(=O)c2ccc3c(c2)OCCO3)cc(Br)c1O	MsrA inh 6.0 | MsrA conf 6.9
CCCn1c(=O)c2ccccc2n2c(SCCNCCO)nnc12	none
CCOC(=O)CN(C(=O)Cn1nnc2ccccc21)C(C(=O)NCCOC)c1ccccc1C (stereo not given)	none
CCCN(CCC)C(=O)c1cc2c(=O)[nH]c3ccc(C)cc3c2s1	none
Cc1ccc(-c2cc(C(=O)Nc3cccnc3)c3ccccc3n2)o1	none
COc1cc(/C=N/NC(=O)c2ccc(-n3cccc3)cc2)ccc1O	MsrA inh 5.9 | MsrA conf 4.8
CS/C(=C/[N+](=O)[O-])Nc1cccc2c1C(C)CC2(C)C (stereo not given)	MsrA inh 23 | MsrA conf 20
CCC(Oc1ccc(C)cc1)C(=O)Nc1ccc2c(c1)n(C)c(=O)n2C (stereo not given)	none (no result: NR2E3 ag-1)
CCOc1ccc(/C=N/n2nnnc2N)cc1OCC	MsrA inh 4.8 | MsrA conf inactive
Cc1ccc(Nc2ccc([N+](=O)[O-])nc2[N+](=O)[O-])cc1	MsrA inh 5.3 | MsrA conf 5.0
C/C(=C\C=C\c1ccccc1)C(=O)c1c(C)cc(C)[nH]c1=O	MsrA inh 7.4 | MsrA conf 5.9
NC(=O)COc1ccc2oc(=O)cc(-c3cc4ccccc4o3)c2c1	MsrA inh 23 | MsrA conf 20
CCCOc1ccc(C2C(C(=O)c3cc4ccccc4o3)=C(O)C(=O)N2c2cc(C)on2)cc1 (stereo not given)	none
COc1cc(N2CCCC2)ccc1C=O	MsrA inh 6.8 | MsrA conf inactive
Fc1ccc(-c2n[nH]c(=S)n2/N=C/c2c[nH]c3ccccc23)cc1	MsrA inh 5.3 | MsrA conf inactive
N#CC1=C(N)Oc2cc3ccccc3cc2C1c1cccnc1 (stereo not given)	MsrA inh 7.6 | MsrA conf inactive
CC(=O)Nc1ccc(C=NNC(=O)c2ccc(NS(=O)(=O)c3cccs3)cc2)cc1	MsrA inh 4.8 (no result: NR2E3 ag-1) | MsrA conf 7.1
O=c1c2c(-c3cccs3)csc2ncn1-n1cccc1	none
